Reference: ChEMBL document CHEMBL1128551, “Decapeptide agonists of human C5a: the relationship between conformation and neutrophil response” (J Med Chem, 1995)
Where a SMILES comes first, the peptide text is derived from it.

molecular target: T1, C5a anaphylatoxin chemotactic receptor 1 (Homo sapiens, UniProt P21730); assay: Release of beta-glucuronidase from human polymorphonuclear leukocytes(PMN); assay type: functional
T1 sequence (P21730 whole entry): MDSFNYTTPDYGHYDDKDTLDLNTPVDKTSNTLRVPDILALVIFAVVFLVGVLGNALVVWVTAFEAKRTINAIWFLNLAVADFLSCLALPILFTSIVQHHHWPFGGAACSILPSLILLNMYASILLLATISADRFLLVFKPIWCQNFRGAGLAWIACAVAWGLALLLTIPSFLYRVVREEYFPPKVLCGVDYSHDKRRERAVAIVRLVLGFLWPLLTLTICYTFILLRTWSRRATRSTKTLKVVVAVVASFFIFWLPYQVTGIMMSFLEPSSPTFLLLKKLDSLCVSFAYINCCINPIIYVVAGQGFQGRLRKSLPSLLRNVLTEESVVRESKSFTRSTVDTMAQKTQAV
Outline: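 Human PMNs pretreated with cytochalasin B (5 μg/mL, 10 min, 37 °C). 10^6 cells incubated with stimulant 60 min at 37 °C, then centrifuged. Supernatant reacted with 0.01 M p-nitrophenyl β-D-glucuronide in 0.1 M sodium acetate pH 4 for 18 h, in triplicate. Stopped with 0.4 M glycine pH 10. EC50 from dose-response.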

| Compound | EC50 |
| --- | --- |
| CC(C)C[C@H](NC(=O)[C@@H]1CCCN1C(=O)[C@H](C)NC(=O)[C@H](CC(=O)O)NC(=O)[C@H](CCCCN)NC(=O)[C@H](Cc1ccccc1)NC(=O)[C@H](CO)NC(=O)[C@@H](N)Cc1ccc(O)cc1)C(=O)NCC(=O)N[C@@H](CCCNC(=N)N)C(=O)O | 207 µM |
| CSCC[C@H](NC(=O)[C@H](CC(=O)O)NC(=O)[C@H](CCCCN)NC(=O)[C@H](Cc1ccccc1)NC(=O)[C@H](CO)NC(=O)[C@@H](N)Cc1ccc(O)cc1)C(=O)N[C@@H](CCC(N)=O)C(=O)N[C@@H](CC(C)C)C(=O)N1CCC[C@H]1C(=O)N[C@@H](CCCNC(=N)N)C(=O)O | > 1000 µM |
| H-YSFKDCPLGR-OH | > 1000 µM |
| H-YSFKDMQLGR-OH | 520 µM |
| H-YSFKGMLLGR-OH | 70 µM |
| H-YSFKGLLLGR-OH | 27.7 µM |
| H-YSFKDMQPGR-OH | 42 µM |
| CSCC[C@H](NC(=O)[C@H](CC(=O)O)NC(=O)[C@H](CCCCN)NC(=O)[C@H](Cc1ccccc1)NC(=O)[C@H](CO)NC(=O)[C@@H](N)Cc1ccc(O)cc1)C(=O)N1CCC[C@H]1C(=O)N[C@@H](CC(C)C)C(=O)NCC(=O)N[C@@H](CCCNC(=N)N)C(=O)O | 80 µM |
| CSCC[C@H](NC(=O)[C@H](CC(=O)O)NC(=O)[C@H](CCCCN)NC(=O)[C@H](Cc1ccccc1)NC(=O)[C@H](CO)NC(=O)[C@@H](N)Cc1ccc(O)cc1)C(=O)N1CCC[C@H]1C(=O)N[C@@H](C)C(=O)NCC(=O)N[C@@H](CCCNC(=N)N)C(=O)O | 680 µM |
| CC(C)C[C@H](NC(=O)[C@@H]1CCCN1C(=O)[C@H](CS)NC(=O)[C@H](CC(=O)O)NC(=O)[C@H](CCCCN)NC(=O)[C@H](Cc1ccccc1)NC(=O)[C@H](CO)NC(=O)[C@@H](N)Cc1ccc(O)cc1)C(=O)N[C@@H](CS)C(=O)N[C@@H](CCCNC(=N)N)C(=O)O (H-YSFKDCPLCR-OH) | > 1000 µM |
| H-ISHKDMQLGR-OH | 0.0123 µM |
